These results are taken from PubChem BioAssay AID488974 (NMMLSC, 2010).

Activity calls are given as the source filed them.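 Rule for the calls: active = ratio of toxic midpoint dose to chemo-reversal midpoint dose above 10, among compounds with toxic midpoint under 15 µM; inactive = the rest.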

For the assay, the system named is Igrove/Jurkat-DNR chemoreversal, trypan blue viability, 7 d. The assay is described as follows: chemoreversal in ABCG2 cells, dose response, ABC transporter inhibitor project, paired ABCB1 counter-screen, SAR hit validation (AID 488974). The settings on record: for CC50: measured here: toxicity in resistant cells alone. An outline of the steps:
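System: drug-resistant human Igrove (ABCG2 arm) and Jurkat/DNR (ABCB1 counterscreen) cells / Quantity: 100,000 cells/mL / Also added: fixed selective agents mitoxantrone (Igrove) and daunorubicin (Jurkat/DNR) / Doses: test compound dose series spanning 0.1–100 µM / Incubation: compound exposure over 7 days / Signal: trypan blue exclusion with cell counting by light microscopy / Measure: chemo-reversal 50% viability concentration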
(The purpose of a counterscreen is to sort out artefacts and off-target activity.)

As to `Cc1cc(N2CCN(C(=O)c3ccco3)CC2)n2nc(C)c(-c3ccccc3)c2n1`, the EC50 is 2.18 µM and the 50% cytotoxic concentration (CC50) came to 22.3 µM.
For `Cc1cc(N2CCN(C(=O)c3ccco3)CC2)n2nc(-c3ccccc3)nc2n1`, in that order: 2.94 µM (inactive) and 16.2 µM.
The matching figures for `COc1cccc(C(=O)N2CCN(c3cc(-c4ccccc4)nc4cc(-c5cccc(Cl)c5)nn34)CC2)c1`: 0.21 µM and above 101 µM.
For `COc1ccc(-c2cc3nc(-c4ccccc4)cc(N4CCN(C(=O)c5ccsc5)CC4)n3n2)cc1`, the EC50 was 0.17 µM and the half-maximal cytotoxic concentration (CC50) was found to be 30.6 µM.
Take `COc1ccc(-c2cc3nc(-c4ccccc4)cc(N4CCN(C(=O)c5ccoc5)CC4)n3n2)cc1`: the EC50 is 0.38 µM and the CC50 is above 100 µM.
With `COc1cccc(-c2cc3nc(C)c(C)c(N4CCN(Cc5ccco5)CC4)n3n2)c1`, the EC50 was 0.09 µM and the CC50 was above 100 µM.
For `O=C(c1ccoc1)N1CCN(c2cc(-c3ccco3)nc3cc(-c4ccccc4)nn23)CC1`, in that order: 0.31 µM and 18.3 µM.
The matching figures for `O=C(c1ccco1)N1CCN(c2c3c(nc4cc(-c5cccc(F)c5)nn24)CCCC3)CC1`: 0.39 µM (inactive) and 5.77 µM.
The matching figures for `COc1ccccc1-c1cc2nc(-c3ccccc3)cc(N3CCN(C(=O)c4ccoc4)CC3)n2n1`: 0.49 µM (inactive) and 6.5 µM.
Turning to `O=C(c1ccco1)N1CCN(c2cc(-c3ccccc3)nc3cc(-c4cccc(F)c4)nn23)CC1`, the EC50 is 0.76 µM (inactive) and the CC50 is 8.25 µM.
The matching figures for `Cc1nc2cc(-c3cccc(Cl)c3)nn2c(N2CCN(C(=O)c3ccco3)CC2)c1C`: 0.17 µM and 47.4 µM.
The matching figures for `O=C(c1ccoc1)N1CCN(c2cc(-c3ccccc3)nc3cc(-c4ccncc4)nn23)CC1`: 1.5 µM and 22.3 µM.
For `COc1ccc(-c2cc3nc(C)c(C)c(N4CCN(C(C)=O)CC4)n3n2)cc1`, in that order: 3.28 µM and 81.7 µM.
For `O=C(c1ccoc1)N1CCN(c2cc(-c3ccncc3)nc3cc(-c4cccc(Cl)c4)nn23)CC1`, the half-maximal effective concentration (EC50) was 0.89 µM and the half-maximal cytotoxic concentration (CC50) came out at 57.8 µM.
Consider `Cc1nc2cc(-c3ccc(F)cc3)nn2c(N2CCN(C(=O)c3ccco3)CC2)c1C`, for which the EC50 was 0.12 µM (inactive) and the CC50 was found to be 5.33 µM.
The matching figures for `O=C(c1ccoc1)N1CCN(c2cc(-c3cccnc3)nc3cc(-c4cccc(Cl)c4)nn23)CC1`: 0.02 µM (inactive) and 5.77 µM.
The matching figures for `COc1cc(OC)cc(-c2cc3nc(C)c(C)c(N4CCN(C(=O)c5ccoc5)CC4)n3n2)c1`: 0.95 µM and above 100 µM.
For `O=C(c1cccnc1)N1CCN(c2cc(-c3ccccc3)nc3cc(-c4cccc(Cl)c4)nn23)CC1`, in that order: 0.13 µM (inactive) and 10.3 µM.
In the case of `Cc1nc2cc(-c3cccc(Cl)c3)nn2c(N2CCN(C(=O)c3ccoc3)CC2)c1C`, the EC50 was 0.6 µM and the cytotoxic concentration (CC50) was above 100 µM.
Regarding `COc1ccc(-c2[nH]nc3nc(N4CCN(C(=O)c5ccoc5)CC4)cc(C(F)(F)F)c23)cc1`, the EC50 was 0.46 µM (inactive) and the cytotoxic concentration (CC50) was found to be 1.31 µM.
Consider `O=C(C1CCCO1)N1CCN(c2c3c(nc4cc(-c5cccc(F)c5)nn24)CCCC3)CC1` (centres undefined), for which the concentration giving a half-maximal response (EC50) was 0.2 µM and the 50% cytotoxic concentration (CC50) was found to be 17.5 µM.
For `O=C(c1ccncc1)N1CCN(c2cc(-c3ccccc3)nc3cc(-c4cccc(Cl)c4)nn23)CC1`, in that order: 0.15 µM and 28.3 µM.
The matching figures for `O=C(c1ccco1)N1CCN(c2cc(-c3ccccc3)nc3cc(-c4cccc(Cl)c4)nn23)CC1`: 0.14 µM (inactive) and 6 µM.
The matching figures for `CC(=O)N1CCN(c2c(C)c(C)nc3cc(-c4cccc(F)c4)nn23)CC1`: 0.73 µM and above 100 µM.
As for `O=C(c1ccco1)N1CCN(c2cc(Cc3ccccc3)nc3cc(-c4cccc(Cl)c4)nn23)CC1`, the EC50 is 1.38 µM (inactive) and the cytotoxic concentration (CC50) was 10.5 µM.
`Cc1nc2cc(-c3cccc(Cl)c3)nn2c(N2CCN(C(=O)c3ccsc3)CC2)c1C`: the EC50 is 0.49 µM (inactive) and the CC50 was found to be 14.9 µM.
The matching figures for `COc1cccc(-c2cc3nc(-c4ccco4)cc(N4CCN(C(=O)c5ccoc5)CC4)n3n2)c1`: 1 µM and above 100 µM.
As for `Cc1cc(N2CCN(C(=O)c3ccco3)CC2)n2nc(-c3ccc(F)cc3)cc2n1`, the EC50 was 0.14 µM and the CC50 was 40.4 µM.
For `COc1cccc(-c2cc3nc(C)c(C)c(N4CCN(C(=O)c5ccoc5)CC4)n3n2)c1`, in that order: 0.76 µM and above 100 µM.
The matching figures for `Cc1nc2cc(-c3ccc4c(c3)OCO4)nn2c(N2CCN(C(=O)c3ccoc3)CC2)c1C`: 1.63 µM and above 100 µM.
The matching figures for `Cc1ccc(-c2cc3nc(-c4ccccc4)cc(N4CCN(C(=O)c5ccoc5)CC4)n3n2)cc1`: 0.45 µM and 86 µM.
As for `O=C(Cc1ccccc1)N1CCN(c2cc(-c3ccccc3)nc3cc(-c4cccc(Cl)c4)nn23)CC1`, the EC50 is 0.6 µM and the cytotoxic concentration (CC50) is above 100 µM.
The matching figures for `COc1ccc(-c2cc3nc(-c4ccccc4)cc(N4CCN(C(=O)c5ccccc5)CC4)n3n2)cc1`: 0.2 µM and 82.6 µM.
The matching figures for `COc1cccc(-c2cc(N3CCN(C(=O)c4ccoc4)CC3)n3nc(-c4cccc(OC)c4)cc3n2)c1`: 0.68 µM and above 100 µM.
`O=C(c1ccoc1)N1CCN(c2cc(-c3ccco3)nc3cc(-c4cccc(Cl)c4)nn23)CC1`: the EC50 was 1.38 µM (inactive) and the 50% cytotoxic concentration (CC50) was determined as 10.8 µM.
For `Cc1nc2ncnn2c(N2CCN(C(=O)c3ccco3)CC2)c1Cc1ccccc1`, in that order: 10.1 µM (inactive) and above 100 µM.
The matching figures for `COc1ccc(-c2cc3nc(C)c(C)c(N4CCN(C(=O)c5ccco5)CC4)n3n2)cc1`: 1.44 µM (inactive) and 10.5 µM.

As usually defined, the EC50 is the concentration that produces a half-maximal response. What is called CC50 is the concentration that lowers cell viability or growth by half.
